Source: ChEMBL document CHEMBL3108706, “Design, synthesis, and biological activity of novel dicoumarol glucagon-like peptide 1 conjugates” (J Med Chem, 2013)
The source made the active and inactive calls. The rule behind the calls is not given here.

Assays:
Mus musculus [1] = test: Antidiabetic activity in C57BL/6J-m+/+Leprdb (db/db) mouse assessed as reduction of blood glucose level at 25 nmol/kg, ip qd administered for 49 days followed by glucose challenge on day 52 measured after 120 mins post glucose challenge by IPGTT; type: functional, organism-based
How it was run: (§1)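 Mice from the 49-day once-daily ip dosing study (db/db, n = 8/group) were tested by IPGTT on day 0 and day 52, 3 days after the last dose. They were fasted 18 h, challenged ip with 1 g/kg glucose, and tail-vein glucose was read with a meter at 0, 15, 30, 45, 60, 90 and 120 min.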

[2] = Mean residence time in Sprague-Dawley rat at 15 nmol/kg, sc by LC-MS/MS analysis; type: ADME, organism-based; conditions: in vivo
Mus musculus [3] = test: Antidiabetic activity in C57BL/6J-m+/+Leprdb (db/db) mouse assessed as reduction of blood glucose AUC (0 to 48 hrs) at 25 nmol/kg, ip administered for 0.5 hrs; type: functional, organism-based
How it was run: (§2)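 Non-fasted male db/db mice (7 weeks, free access to food and water) got a single ip injection (25 or 150 nmol/kg) or saline. Mean ± SD, n = 6.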

Rattus norvegicus [4] = test: Anticoagulant activity in Sprague-Dawley rat assessed as activated […] time at 150 nmol/kg, iv administered for 6 days measured on day 7 by coagulometric analysis (reference value: 26.5 +/- 0.81 secs); type: functional
Mus musculus [5] = test: Antidiabetic activity in C57BL/6J-m+/+Leprdb (db/db) mouse assessed as reduction of blood glucose level at 25 nmol/kg, ip qd administered for 49 days followed by glucose challenge on day 52 measured up to 90 mins post glucose challenge by IPGTT; type: functional, organism-based; how it was run: as §1
Rattus norvegicus [6] = test: Anticoagulant activity in Sprague-Dawley rat assessed as activated […] time at 25 nmol/kg, iv administered for 6 days measured on day 7 by coagulometric analysis (reference value: 26.5 +/- 0.81 secs); type: functional
Mus musculus [7] = test: Hypoglycemic activity in C57BL/6J-m+/+Leprdb (db/db) mouse assessed as time required to reduce plasma glucose level below 8.35 mM at 25 nmol/kg, ip administered for 0.5 hrs; type: functional; how it was run: as §2
Mus musculus [8] = test: Hypoglycemic activity in C57BL/6J-m+/+Leprdb (db/db) mouse assessed as reduction of plasma glucose level at 25 nmol/kg, ip administered 0.5 hrs prior to glucose challenge measured after 18 to 21 hrs by IPGTT (reference value: >30 mM); type: functional
Mus musculus [9] = test: Antidiabetic activity in C57BL/6J-m+/+Leprdb (db/db) mouse assessed as reduction of blood glucose level at 50 nmol/kg, ip qd administered for 49 days followed by glucose challenge on day 52 measured after 120 mins post glucose challenge by IPGTT; type: functional, organism-based; how it was run: as §1
Mus musculus [10] = test: Hypoglycemic activity in C57BL/6J-m+/+Leprdb (db/db) mouse assessed as reduction of plasma glucose level at 25 nmol/kg, ip administered 0.5 hrs prior to glucose challenge measured at 21.5 to 24 hrs by IPGTT; type: functional, organism-based
Rattus norvegicus [11] = test: Anticoagulant activity in Sprague-Dawley rat assessed as prothombin time at 150 nmol/kg, iv administered for 6 days measured on day 7 by coagulometric analysis (reference value: 13.5 +/- 0.32 secs); type: functional
Rattus norvegicus [12] = test: Antidiabetic activity in Sprague-Dawley rat assessed as increase of plasma insulin level at 25 nmol/kg, ip administered 0.5 hrs prior to glucose challenge measured at 15 mins by ELISA; type: functional
Rattus norvegicus [13] = test: AUC (0 to infinity) in Sprague-Dawley rat at 15 nmol/kg, sc by LC-MS/MS analysis; type: ADME, organism-based, Plasma; set-up: dose 15 nmol/kg, route subcutaneous, time infinity; conditions: in vivo
Rattus norvegicus [14] = test: Antidiabetic activity in Sprague-Dawley rat assessed as reduction of plasma glucose level at 25 nmol/kg, ip administered 0.5 hrs prior to glucose challenge measured at 15 to 60 mins by OGTT; type: functional, organism-based
Rattus norvegicus [15] = test: Antidiabetic activity in Sprague-Dawley rat assessed as increase of plasma insulin level at 25 nmol/kg, ip administered 0.5 hrs prior to glucose challenge measured for 120 mins by ELISA; type: functional, organism-based
How it was run: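 SD rats (200−250 g, n = 6/group) were fasted 12 h and given compound ip (25 nmol/kg) or saline 0.5 h before oral glucose (10 g/kg). Tail-vein blood glucose was read with a meter at −30, 0, 15, 30, 45, 60, 90, 120 and 180 min. Insulin was measured by rat insulin ELISA. Mean ± SD.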

[16] = Tmax in Sprague-Dawley rat at 15 nmol/kg, sc by LC-MS/MS analysis; type: ADME, organism-based; conditions: in vivo
albumin = albumin (Homo sapiens, UniProt P02768); test: Binding affinity to human serum albumin at 100 ug/mL after 3 hrs relative to control; type: ADME; conditions: read-out: PB (converted)
How it was run: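 Peptide at 100 μg/mL in PBS (50 μL) was incubated with HSA-conjugated Sepharose resin for 3 h at 25 °C, then centrifuged (1000 rpm, 10 min). Unbound peptide in the supernatant was quantified by micro BCA assay. Nonspecific adsorption was corrected with NHS-inactivated, albumin-free resin.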

Mus musculus [17] = test: Hypoglycemic activity in C57BL/6J-m+/+Leprdb (db/db) mouse assessed as reduction of plasma glucose level at 25 nmol/kg, ip administered 0.5 hrs prior to glucose challenge measured at 21.5 hrs by IPGTT (reference value: >30 mM); type: functional
Rattus norvegicus [18] = test: Anticoagulant activity in Sprague-Dawley rat assessed as prothombin time at 25 nmol/kg, iv administered for 6 days measured on day 7 by coagulometric analysis (reference value: 13.5 +/- 0.32 secs); type: functional
[19] = Half life in Sprague-Dawley rat plasma at 1000 ng/mL by LC-MS/MS analysis; type: ADME, cell-free
Rattus norvegicus [20] = test: Anticoagulant activity in Sprague-Dawley rat assessed as thombin time at 25 nmol/kg, iv administered for 6 days measured on day 7 by coagulometric analysis (reference value: 19.38 +/- 0.72 secs); type: functional
Mus musculus [21] = test: Antidiabetic activity in C57BL/6J-m+/+Leprdb (db/db) mouse assessed as reduction of blood glucose level at 50 nmol/kg, ip qd administered for 49 days followed by glucose challenge on day 52 measured up to 90 mins post glucose challenge by IPGTT; type: functional, organism-based; how it was run: as §1
[22] = Elimination half life in Sprague-Dawley rat at 15 nmol/kg, sc by LC-MS/MS analysis; type: ADME, organism-based; conditions: in vivo, read-out: beta t1/2 (converted)
Rattus norvegicus [23] = test: Anticoagulant activity in Sprague-Dawley rat assessed as thombin time at 150 nmol/kg, iv administered for 6 days measured on day 7 by coagulometric analysis (reference value: 19.38 +/- 0.72 secs); type: functional
Rattus norvegicus [24] = test: Antidiabetic activity in Sprague-Dawley rat assessed as reduction of plasma glucose level at 25 nmol/kg, ip administered 0.5 hrs prior to glucose challenge by OGTT (reference value: 13.32 +/- 1.84 mM); type: functional
[25] = biological target: Glucagon-like peptide 1 receptor (Homo sapiens, UniProt P43220); test: Activation of human GLP-1 receptor overexpressed in HEK293 cells assessed as cAMP accumulation after 20 mins by HTRF assay; type: functional, cell-based
Mus musculus [26] = test: Hypoglycemic activity in C57BL/6J-m+/+Leprdb (db/db) mouse assessed as reduction of plasma glucose level at 25 nmol/kg, ip administered 0.5 hrs prior to glucose challenge measured up to 17 hrs by IPGTT (reference value: >30 mM); type: functional
Mus musculus [27] = test: Antidiabetic activity in C57BL/6J-m+/+Leprdb (db/db) mouse assessed as reduction of HbA1c level at 25 to 50 nmol/kg, ip qd measured over 7 weeks of drug treatment; type: functional, organism-based
How it was run: (§3)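 Male and female db/db mice (6 weeks, n = 8/group) were matched on HbA1c and given ip injections once daily for 49 days (25 or 50 nmol/kg; comparator 25 nmol/kg; saline controls). Wild-type C57BL/6 littermates served for normalization. HbA1c was measured weekly and body weight daily.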

Mus musculus [28] = test: Antidiabetic activity in ip dosed C57BL/6J-m+/+Leprdb (db/db) mouse assessed as suppression of body weight gain administered as qd measured over 7 weeks of drug treatment; type: functional, organism-based; how it was run: as §3
Rattus norvegicus [29] = test: Antidiabetic activity in Sprague-Dawley rat assessed as increase of plasma insulin level at 25 nmol/kg, ip administered 0.5 hrs prior to glucose challenge measured at 45 mins by ELISA; type: functional
Mus musculus [30] = test: Hypoglycemic activity in C57BL/6J-m+/+Leprdb (db/db) mouse assessed as time required to reduce plasma glucose level below 8.35 mM at 150 nmol/kg, ip administered for 0.5 hrs; type: functional
How it was run: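 Non-fasted male db/db mice (7 weeks, free access to food and water) got a single ip injection (25 or 150 nmol/kg) or saline. Glucose AUC0−48h and the time for glucose to return below 8.35 mM were derived. Mean ± SD, n = 6.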

[31] = Cmax in Sprague-Dawley rat at 15 nmol/kg, sc by LC-MS/MS analysis; type: ADME, organism-based; set-up: dose 15 nmol/kg, route subcutaneous; conditions: in vivo
Rattus norvegicus [32] = test: Anticoagulant activity in Sprague-Dawley rat assessed as prothombin time at 1 umol/kg, iv administered for 6 days measured on day 7 by coagulometric analysis (reference value: 13.5 +/- 0.32 secs); type: functional
Rattus norvegicus [33] = test: Anticoagulant activity in Sprague-Dawley rat assessed as activated […] time at 1 umol/kg, iv administered for 6 days measured on day 7 by coagulometric analysis (reference value: 26.5 +/- 0.81 secs); type: functional
Rattus norvegicus [34] = test: Anticoagulant activity in Sprague-Dawley rat assessed as thombin time at 1 umol/kg, iv administered for 6 days measured on day 7 by coagulometric analysis (reference value: 19.38 +/- 0.72 secs); type: functional

Sequence of albumin (P02768 whole entry): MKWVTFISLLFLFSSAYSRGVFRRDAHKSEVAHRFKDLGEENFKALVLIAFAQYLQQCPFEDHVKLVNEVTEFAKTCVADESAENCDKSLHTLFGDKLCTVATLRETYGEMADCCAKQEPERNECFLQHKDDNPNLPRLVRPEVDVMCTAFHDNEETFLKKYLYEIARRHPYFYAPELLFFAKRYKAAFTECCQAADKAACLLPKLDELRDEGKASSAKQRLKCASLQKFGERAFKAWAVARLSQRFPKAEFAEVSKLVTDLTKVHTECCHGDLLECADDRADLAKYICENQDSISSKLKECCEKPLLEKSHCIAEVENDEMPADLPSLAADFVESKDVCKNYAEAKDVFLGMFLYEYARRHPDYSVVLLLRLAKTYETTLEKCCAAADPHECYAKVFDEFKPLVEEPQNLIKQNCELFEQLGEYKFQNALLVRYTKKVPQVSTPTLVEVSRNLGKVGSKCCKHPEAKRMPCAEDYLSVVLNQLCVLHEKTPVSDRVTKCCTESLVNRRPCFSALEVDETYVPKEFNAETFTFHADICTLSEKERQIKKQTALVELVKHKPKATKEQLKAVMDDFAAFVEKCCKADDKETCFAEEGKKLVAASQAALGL
Sequence of Glucagon-like peptide 1 receptor (P43220 whole entry): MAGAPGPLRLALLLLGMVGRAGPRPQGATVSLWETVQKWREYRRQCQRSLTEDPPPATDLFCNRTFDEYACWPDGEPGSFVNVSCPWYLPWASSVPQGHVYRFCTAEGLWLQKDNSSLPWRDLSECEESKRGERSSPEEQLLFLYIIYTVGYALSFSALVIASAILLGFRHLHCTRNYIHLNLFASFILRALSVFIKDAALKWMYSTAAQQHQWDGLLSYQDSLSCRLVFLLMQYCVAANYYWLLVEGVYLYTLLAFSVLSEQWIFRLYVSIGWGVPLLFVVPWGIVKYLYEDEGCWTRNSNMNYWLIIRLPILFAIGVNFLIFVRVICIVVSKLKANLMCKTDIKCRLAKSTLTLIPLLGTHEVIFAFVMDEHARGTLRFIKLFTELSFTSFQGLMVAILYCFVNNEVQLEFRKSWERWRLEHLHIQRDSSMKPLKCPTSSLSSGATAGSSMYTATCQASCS

**Q.** For `CC[C@H](C)[C@H](NC(=O)[C@H](Cc1ccccc1)NC(=O)[C@H](CCC(=O)O)NC(=O)[C@H](CCCCN)NC(=O)[C@H](C)NC(=O)[C@H](C)NC(=O)[C@H](CCC(N)=O)NC(=O)CNC(=O)[C@H](CCC(=O)O)NC(=O)[C@H](CC(C)C)NC(=O)[C@H](Cc1ccc(O)cc1)NC(=O)[C@H](CO)NC(=O)[C@H](CSC1CC(=O)N(CCCCCCCCCCCC(=O)Nc2ccc(C(c3c(O)c4ccccc4oc3=O)c3c(O)c4ccccc4oc3=O)cc2)C1=O)NC(=O)[C@@H](NC(=O)[C@H](CC(=O)O)NC(=O)[C@H](CO)NC(=O)[C@@H](NC(=O)[C@H](Cc1ccccc1)NC(=O)[C@@H](NC(=O)CNC(=O)[C@H](CCC(=O)O)NC(=O)CNC(=O)[C@@H](N)Cc1cnc[nH]1)[C@@H](C)O)[C@@H](C)O)C(C)C)C(=O)N[C@@H](C)C(=O)N[C@@H](Cc1c[nH]c2ccccc12)C(=O)N[C@@H](CC(C)C)C(=O)N[C@H](C(=O)N[C@@H](CCCCN)C(=O)NCC(=O)N[C@@H](CCCNC(=N)N)C(N)=O)C(C)C` (stereo not given in full), which Activity (Mus musculus [1]) is on record?
**A.** inactive

**Q.** And the MRT [2]?
**A.** 33.8 h

**Q.** What about the Activity (Mus musculus [3]) of the same molecule?
**A.** Active

**Q.** And the APTT (Rattus norvegicus [4])?
**A.** 26.38 s

**Q.** And the Activity (Mus musculus [5])?
**A.** Active

**Q.** What about the APTT (Rattus norvegicus [6]) of the same molecule?
**A.** 26.39 s

**Q.** What about the Time (Mus musculus [7]) of the same molecule?
**A.** 24.7 h

**Q.** What about the Activity (Mus musculus [8]) of the same molecule?
**A.** <16 mM

**Q.** What about the Activity (Mus musculus [9]) of the same molecule?
**A.** inactive

**Q.** What about the Activity (Mus musculus [10]) of the same molecule?
**A.** Active

**Q.** What about the PT (Rattus norvegicus [11]) of the same molecule?
**A.** 13.55 s

**Q.** And the Activity (Rattus norvegicus [12])?
**A.** 1274.72 pM

**Q.** What about the AUC (Rattus norvegicus [13]) of the same molecule?
**A.** 40.6 µg·h/mL

**Q.** What about the Activity (Rattus norvegicus [14]) of the same molecule?
**A.** Active

**Q.** And the Activity (Rattus norvegicus [15])?
**A.** Active

**Q.** What about the Tmax [16] of the same molecule?
**A.** 1.82 h

**Q.** And the fraction unbound at 3 h, 100 ug/mL (albumin)?
**A.** 0.036

**Q.** And the Activity (Mus musculus [17])?
**A.** 13.8 mM

**Q.** What about the PT (Rattus norvegicus [18]) of the same molecule?
**A.** 13.39 s

**Q.** And the half-life at 1000 ng/mL [19]?
**A.** 67.9 h

**Q.** And the TT (Rattus norvegicus [20])?
**A.** 19.63 s

**Q.** What about the Activity (Mus musculus [21]) of the same molecule?
**A.** Active

**Q.** And the half-life [22]?
**A.** 22.1 h

**Q.** And the TT (Rattus norvegicus [23])?
**A.** 19.49 s

**Q.** And the Activity (Rattus norvegicus [24])?
**A.** 6.9 mM

**Q.** What about the EC50 [25] of the same molecule?
**A.** 0.0368 nM

**Q.** What about the Activity (Mus musculus [26]) of the same molecule?
**A.** <12 mM

**Q.** And the Activity (Mus musculus [27])?
**A.** Active

**Q.** What about the Activity (Mus musculus [28]) of the same molecule?
**A.** Dose-dependent effect

**Q.** And the Activity (Rattus norvegicus [29])?
**A.** 582.08 pM

**Q.** And the Time (Mus musculus [30])?
**A.** 35.8 h

**Q.** And the Cmax [31]?
**A.** 0.88 µg/mL

**Q.** What does the source list for `O=c1oc2ccccc2c(O)c1Cc1c(O)c2ccccc2oc1=O` [DICUMAROL]?
**A.** PT (Rattus norvegicus [32]): 25.22 s; APTT (Rattus norvegicus [33]): 56.36 s; TT (Rattus norvegicus [34]): 36.85 s
